{"data": "Results of several laboratories", "target": "Serine/threonine-protein kinase MARK1 (MARK1, Homo sapiens, UniProt Q9P0L2)", "effect on": "enzyme activity", "action": "inhibitor", "note": "Lines come from different studies, so protocols differ."}
{"Compound": "COc1cc(Cl)c(C(=O)N[C@@H](CN[C@H]2CC[C@@H](N)CC2)Cc2ccc(C#N)cc2)cc1-c1ccc(CN[C@H](C)c2ccc(C)cc2)o1", "concentration": "1 µM", "remaining activity": "148%"}
{"Compound": "NS(=O)(=O)c1ccc(CNc2nc(Nc3cccc(CN4CCOCC4)c3)ncc2Br)cc1", "method": "radiometric", "concentration": "1 µM", "remaining activity": "66%"}
{"Compound": "CCCOc1ccc(OC)c(F)c1C(=O)c1ccc(C(=O)N[C@@H]2CNC[C@H]2NC(=O)c2ccc3[nH]ncc3c2)cc1", "concentration": "10 µM", "remaining activity": "21%"}
{"Compound": "O=C(Nc1cnn(-c2csc(C(=O)NC3COC3)c2)c1)Nc1c(F)cccc1Cl", "concentration": "5 µM", "remaining activity": "108%"}
{"Compound": "Cc1ccc(C(=O)Nc2ccc(CN3CCN(C)CC3)c(C(F)(F)F)c2)cc1C#Cc1cnc2cccnn12", "concentration": "23.5 nM", "remaining activity": "100%"}
{"Compound": "NS(=O)(=O)c1ccc(CNc2ccnc(Nc3cccc(NC(=O)N4CCCC4)c3)n2)cc1", "method": "radiometric", "concentration": "1 µM", "remaining activity": "104%"}
{"Compound": "Oc1cccc(-c2nc(N3CCOCC3)c3oc4ncccc4c3n2)c1", "concentration": "10 µM", "remaining activity": "91%"}
{"Compound": "NS(=O)(=O)c1ccc(CNc2nc(Nc3cccc(CN4CCOCC4)c3)ncc2C2CC2)cc1", "method": "radiometric", "concentration": "1 µM", "remaining activity": "100%"}
{"Compound": "CC(C)(C)c1nc(-c2cccc(NS(=O)(=O)c3c(F)cccc3F)c2F)c(-c2ccnc(N)n2)s1", "method": "radiometric", "concentration": "1 µM", "remaining activity": "90%"}
{"Compound": "O=C(NCCCNc1nc(Nc2cccc(NC(=O)N3CCCC3)c2)ncc1Br)C1CCC1", "method": "radiometric", "concentration": "1 µM", "remaining activity": "-6%"}
{"Compound": "O=C(Nc1cnn(-c2csc(C(=O)NC3COC3)c2)c1)Nc1ccccc1Cl", "concentration": "5 µM", "remaining activity": "96.3%"}
{"Compound": "COc1cc(Nc2cnc(C#N)c(O[C@H](C)CN(C)C)n2)ncc1-c1cnn(C)c1", "method": "radiometric", "concentration": "10 µM", "remaining activity": "80%"}
{"Compound": "CC(C)(O)[C@H]1CC[C@H](Nc2ccc3ncc(-c4cccc(C(F)(F)F)c4)n3n2)CC1", "concentration": "1 µM", "remaining activity": "102%"}
{"Compound": "Cc1nn(CC(F)(F)F)cc1Nc1nccc(NCCc2cnc[nH]2)n1", "method": "radiometric", "concentration": "1 µM", "remaining activity": "109%"}
{"Compound": "Cc1cnc(NC2CCOCC2)nc1-n1cnc(C(=O)NC(CN)c2cc(F)cc(Cl)c2)c1 (stereo not shown)", "method": "radiometric", "concentration": "1 µM", "remaining activity": "43%"}
{"Compound": "CC(C)(C)c1nc2c(s1)c1nc(N)ncc1c1ccc(NS(=O)(=O)c3c(F)cccc3F)c(F)c12", "method": "radiometric", "concentration": "1 µM", "remaining activity": "90%"}
{"Compound": "CCN(CC)c1ccc(C2=NNC(=O)CC2C)cc1[N+](=O)[O-] (stereo not shown)", "concentration": "10 µM", "remaining activity": "102%"}
{"Compound": "Cn1c(=O)n(-c2ccc(C(C)(C)C#N)cc2)c2c3cc(-c4cnc5ccccc5c4)ccc3ncc21", "concentration": "10 µM", "remaining activity": "97%"}
{"Compound": "c1cc(CN2CCOCC2)cc(Nc2ncc(C3CC3)c(NCCc3c[nH]cn3)n2)c1", "method": "radiometric", "concentration": "1 µM", "remaining activity": "1%"}
